Screening data (PubChem)
These entries were drawn from the full list.
PGC1a acetyl up – raises PGC1a acetylation signal in U2OS cells | actives 0.21% (n = 350,000) | U2OS PGC1a acetylation AlphaScreen, overnight | activation, % at 15.6 µM;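 active means every replicate reaching activation of at least 50%, whatever the mean replicate activation; inconclusive means replicates that disagree or another doubt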;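 further: hits raise the AlphaScreen acetylation signal above neutral controls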
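System: Flag-PGC1a/GCN5 U2OS cells | Quantity: 7000 cells/well | Times: Overnight compound treatment, 37 °C | Measured by: AlphaScreen proximity luminescence, anti-acetyl-lysine antibody | Dosing: One concentration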
Hep G6PC suppr – PGC-1a acetylation activator altering hepatocyte G6PC expression; 240 tested, under 10 active; shares compounds with PGC1a acetyl up; primary mouse hepatocytes, G6PC mRNA qPCR, forskolin; G6PC suppression (normalized activity, % of positive control; higher = more suppression), % at 26 µM;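 active means dose curves showing G6PC suppression whose half-maximal dose is at most twice the top valid dose; inconclusive means flat curves with moderate negative activity, or unreliable fits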;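 further: G6PC expression relative to GAPDH housekeeping gene as delta delta Ct; 0% = median of neutral control wells and 100% = median of positive control wells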
Hep PCK1 suppr – PGC-1a acetylation activator altering hepatocyte PCK1 expression; shares compounds with PGC1a acetyl up; primary mouse hepatocytes, PCK1 mRNA qPCR, forskolin-stimulated; PCK1 expression decrease, unspecified at 26 µM; 230 tested, under 10 active;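 active means compounds lowering PCK1 expression whose fitted half-maximal concentration is at most twice the top tested dose; inconclusive means flat fit with moderate opposite-direction effect, or poor fit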;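 further: values are delta delta Ct of PCK1 relative to GAPDH; higher delta delta Ct means lower PCK1 expression so positive values indicate hits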
Hep PGC-1a down – PGC-1a acetylation activators affecting PGC-1a expression in hepatocytes; shares compounds with PGC1a acetyl up; primary mouse hepatocytes, PGC-1a mRNA qPCR, forskolin; top dose 26 µM; 240 tested, under 10 active; max activity (PGC-1a expression decrease), %;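 active means compound lowering PGC-1a expression with fitted half-maximal concentration at most twice its top tested dose; inconclusive means flat curve with moderate opposite-direction effect, or poor fit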;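 further: 0% = neutral control wells median and 100% = positive control wells median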
An asterisk follows results filed as active; ? = inconclusive; nt = no result given.

SMILES	PGC1a acetyl up	Hep G6PC suppr	Hep PCK1 suppr	Hep PGC-1a down
Cc1ccc(S(=O)(=O)N[C@@H]2C=C[C@H](CC(=O)NCCN3CCCCC3)O[C@@H]2CO)cc1	-58	nt	nt	nt
O=C(CN(Cc1ccc2c(c1)OCO2)C(=O)CNS(=O)(=O)c1ccccc1)NCc1ccco1	-46	nt	nt	nt
COc1ccc(-c2cnc3c(c2)C(=O)N([C@H](C)CO)C[C@H](C)[C@@H](CN(C)C(=O)C2CCC2)O3)cc1	-44	nt	nt	nt
Cc1cc(O)c(N=Nc2ccc(C(=O)O)cc2)cc1C	-50	nt	nt	nt
OCCNc1nc(N2CCCCC2)nc2ccccc12	-67	nt	nt	nt
Cc1cccc(CCN(CC(=O)NC(C)(C)C)C(=O)c2csnn2)c1	-47	nt	nt	nt
S=c1sc2c(Cl)ncnc2n1-c1ccccc1	-64	nt	nt	nt
Cc1cc(/C=C\c2ccc3cc(N(C)C)ccc3[n+]2C)c(C)n1-c1ccccc1	-68	nt	nt	nt
COc1ccc(-c2nc3c(C)cc(Br)cn3c2Cc2ccc(C)cc2)cc1OC	?	215	131	99
CCOC(=O)C(CC)(CC)C(=O)/C=C/c1ccc(Br)cc1	-57	nt	nt	nt
O=C(C[C@H]1CC[C@H]2[C@@H](COC[C@@H](O)CN2C(=O)c2cc(Cl)cc(Cl)c2)O1)N1CCc2ccccc2C1	?	26	59	91
COc1ccc(N(C(=O)c2snc(C(N)=O)c2N)C(C(=O)NC2CCCC2)c2ccco2)c(OC)c1 (configuration not stated)	?	nt	6.7	-30
CC1CCc2sc(C(=O)Nc3nnc(SCc4ccc(F)cc4)s3)cc2C1 (configuration not stated)	-94	nt	nt	nt
CCCCn1c(=O)[nH]c(=O)c2c1nc(-c1ccc(OCCC)c(OCC)c1)n2C	-53	nt	nt	nt
O=C(CC(CC(=O)c1ccc(Br)cc1)c1cccnc1)c1ccc(Br)cc1	-50	nt	nt	nt
CC(=O)N(CCC(Cc1ccccc1)c1ccc2c(c1)OCO2)Cc1ccccc1F (configuration not stated)	-40	nt	nt	nt
C[C@@H]1CN([C@H](C)CO)C(=O)c2c(c3ccccc3n2C)-c2ccccc2CO[C@@H]1CN(C)C(=O)c1ccccc1	58*	73	?	?
CC(=O)c1c(N2CCOCC2)nc(=O)n(-c2ccccc2)c1C	-44	nt	nt	nt
COc1cc(C2Nc3cccc4cccc(c34)N2)cc(OC)c1OC(C)=O	-45	nt	nt	nt
O=S(=O)(c1cnccc1N1CCN(/N=C/c2ccccc2)CC1)N1CCCCC1	-57	nt	nt	nt
COc1ccc(-c2c(-c3cc(OC)cc(OC)c3)n(C)c3ccc(-c4cnc(N)nc4)cc23)cc1	?	998	516	63
CCCCN(C)C1CCN(C(=S)Nc2cccc(OC)c2)CC1	-52	nt	nt	nt
CC(C)c1ccc(-c2nnn(CC(=O)N3CCCCC3)n2)cc1	-40	nt	nt	nt
Cc1nc(N2CCN(S(=O)(=O)c3ccc(F)cc3)CC2)c2c(-c3cccs3)csc2n1	83*	307	369	176
CC1(C)CCCN(C(=O)N2c3ccccc3Sc3ccccc32)C1	?	-23	14	82
SMILES	PGC1a acetyl up	Hep G6PC suppr	Hep PCK1 suppr	Hep PGC-1a down
COC(=O)c1ccc(NC(=O)c2cccnc2)cc1	127*	nt	68	?
C#CC(=O)N(c1cccc(OC)c1)C(C(=O)NC1CCCC1)c1cccs1 (configuration not stated)	-93	nt	nt	nt
CC(=O)Nc1sc2c(c1-c1nc3ccccc3s1)CN(C(C)C)CC2	-52	nt	nt	nt
COc1ccccc1C(=O)N1C(CC(=O)Nc2cc(Cl)ccc2C)C(=O)NC2CCCCC21 (configuration not stated)	-44	nt	nt	nt
Cc1cc(C)n(C(=O)c2ccc([N+](=O)[O-])cc2N)n1	-44	nt	nt	nt
CCc1c(C)nc(SCC(=O)Nc2ccc3c(c2)OCCO3)[nH]c1=O	-46	nt	nt	nt
Cc1[nH]nc2ncc(C(=O)c3ccccc3O)cc12	-45	nt	nt	nt
CN(NC(=O)c1ccccc1)C1=NS(=O)(=O)c2ccccc21	-40	nt	nt	nt
